In ChEMBL document CHEMBL5705905, “Pharmacological targeting of kinases MST1 and MST2 augments tissue repair and regeneration” (Sci Transl Med, 2016):
Activity calls are given as the source filed them. The rule behind the calls is not given here.

What was measured:
[1] = biological target: Rhodopsin kinase GRK7 (Homo sapiens) (UniProt Q8WTQ7); experiment: Inhibition of GRK7 (unknown origin) assessed as remaining activity at 1 uM by Kinome scan method relative to control
Mus musculus [2] = experiment: Protection against Mst1fl/fl Mst2fl/fl-Alb-Cre double knockout mouse assessed as Ki67-positive cells at 1 mg/kg, ip administrated twice a day for 2 days measured after 36 hrs by immunohistochemical staining; type: functional, organism-based; details: Liver, time 2.0 day
[3] = biological target: Casein kinase I isoform gamma-2 (Homo sapiens) (UniProt P78368); experiment: Inhibition of CSNK1G2 (unknown origin) assessed as remaining activity at 1 uM by Kinome scan method relative to control
Summary of the method: (§1)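 Active-site-dependent competition-binding profiling (KINOMEscan) at 1 μM against a 468-kinase panel; compound supplied from a 10 mM DMSO stock. Read-out is ctrl% = (test signal − positive control signal)/(negative control signal − positive control signal) × 100. DMSO is the negative control (100%) and a control compound the positive control (0%). Lower ctrl% means tighter binding.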

[4] = biological target: Bone morphogenetic protein receptor type-1A (Homo sapiens) (UniProt P36894); experiment: Inhibition of BMPR1A (unknown origin) assessed as remaining activity at 1 uM by Kinome scan method relative to control
Summary of the method: (§2)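 Active-site-dependent competition-binding (KINOMEscan) panel of 468 kinases, test compound at 1 μM (from a 10 mM DMSO stock). Read-out is ctrl% = (test signal − positive control signal)/(negative control signal − positive control signal) × 100. DMSO is the negative control (100%) and a control compound is the positive control (0%). Lower ctrl% means tighter binding.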

[5] = biological target: Protein kinase C delta type (Homo sapiens) (UniProt Q05655); experiment: Inhibition of PRKCD (unknown origin) assessed as remaining activity at 1 uM by Kinome scan method relative to control
[6] = biological target: Serine/threonine-protein kinase BRSK2 (Homo sapiens) (UniProt Q8IWQ3); experiment: Inhibition of BRSK2 (unknown origin) assessed as remaining activity at 1 uM by Kinome scan method relative to control; summary of the method: as §2
[7] = biological target: Atypical kinase COQ8A, mitochondrial (Homo sapiens) (UniProt Q8NI60); experiment: Inhibition of ADCK3 (unknown origin) assessed as remaining activity at 1 uM by Kinome scan method relative to control; summary of the method: as §2
[8] = Oral bioavailability in male Sprague-Dawley rat at 10 mg/kg measured for 24 hrs by LC-MS/MS analysis; type: ADME, organism-based; details: in vivo
Mus musculus [9] = experiment: In vivo inhibition of MST1/2 in mouse assessed as block in MOB1 phosphorylation level at 1 mg/kg, ip administration by immunoblot analysis; type: functional, organism-based
Summary of the method: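 Wild-type mice received escalating intraperitoneal doses, and livers were collected 3 h later. Liver lysates were immunoblotted for p-MOB1 and quantified relative to controls. Means ± SD, n = 3, Student's t test.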

[10] = biological target: Serine/threonine-protein kinase MRCK beta (Homo sapiens) (UniProt Q9Y5S2); experiment: Inhibition of MRCKB (unknown origin) assessed as remaining activity at 1 uM by Kinome scan method relative to control
[11] = biological target: Activin receptor type-2B (Homo sapiens) (UniProt Q13705); experiment: Inhibition of ACVR2B (unknown origin) assessed as remaining activity at 1 uM by Kinome scan method relative to control; summary of the method: as §2
[12] = biological target: Phosphatidylinositol 5-phosphate 4-kinase type-2 beta (Homo sapiens) (UniProt P78356); experiment: Inhibition of PIP5K2B (unknown origin) assessed as remaining activity at 1 uM by Kinome scan method relative to control
[13] = biological target: Mitogen-activated protein kinase kinase kinase kinase 1 (Homo sapiens) (UniProt Q92918); experiment: Inhibition of HPK1 (unknown origin) assessed as remaining activity at 1 uM by Kinome scan method relative to control
[14] = biological target: Dual specificity protein kinase CLK1 (Homo sapiens) (UniProt P49759); experiment: Inhibition of CLK1 (unknown origin) assessed as remaining activity at 1 uM by Kinome scan method relative to control; summary of the method: as §1
[15] = biological target: AP2-associated protein kinase 1 (Homo sapiens) (UniProt Q2M2I8); experiment: Inhibition of AAK1 (unknown origin) assessed as remaining activity at 1 uM by Kinome scan method relative to control; summary of the method: as §2
[16] = biological target: Cyclin-dependent kinase 11B (Homo sapiens) (UniProt P21127); experiment: Inhibition of CDC2L1 (unknown origin) assessed as remaining activity at 1 uM by Kinome scan method relative to control; summary of the method: as §1
[17] = biological target: Serine/threonine-protein kinase TNNI3K (Homo sapiens) (UniProt Q59H18); experiment: Inhibition of TNNI3K (unknown origin) assessed as remaining activity at 1 uM by Kinome scan method relative to control
[18] = biological target: Cyclin-dependent kinase 4/cyclin D1 (Homo sapiens) (UniProt P11802+P24385); experiment: Inhibition of CDK4/cyclinD1 (unknown origin) assessed as remaining activity at 1 uM by Kinome scan method relative to control; type: protein-complex assay; summary of the method: as §1
[19] = biological target: Serine/threonine-protein kinase 3 (Homo sapiens, UniProt Q13188, Y101F)
HepG2 [20] = experiment: Induction of apoptosis in human HepG2 cells assessed as early apoptosis cells at 3 uM by annexinV staining (Rvb =4.16 %); type: functional
[21] = biological target: Non-receptor tyrosine-protein kinase TYK2 (Homo sapiens, UniProt P29597); experiment: Inhibition of TYK2 JH1domain-catalytic (unknown origin) in presence of ATP by enzymatic assay
[22] = biological target: Receptor-interacting serine/threonine-protein kinase 4 (Homo sapiens, UniProt P57078); experiment: Binding affinity to RIPK4 (unknown origin) assessed as dissociation constant
[23] = biological target: Mitogen-activated protein kinase kinase kinase 5 (Homo sapiens) (UniProt Q99683); experiment: Inhibition of ASK1 (unknown origin) assessed as remaining activity at 1 uM by Kinome scan method relative to control; summary of the method: as §2
[24] = biological target: Death-associated protein kinase 2 (Homo sapiens) (UniProt Q9UIK4); experiment: Inhibition of DAPK2 (unknown origin) assessed as remaining activity at 1 uM by Kinome scan method relative to control; summary of the method: as §1
[25] = biological target: Serine/threonine-protein kinase MARK1 (Homo sapiens) (UniProt Q9P0L2); experiment: Inhibition of MARK1 (unknown origin) assessed as remaining activity at 1 uM by Kinome scan method relative to control
[26] = biological target: Serine/threonine-protein kinase D1 (Homo sapiens) (UniProt Q15139); experiment: Inhibition of PRKD1 (unknown origin) assessed as remaining activity at 1 uM by Kinome scan method relative to control
[27] = biological target: Serine/threonine-protein kinase NIM1 (Homo sapiens) (UniProt Q8IY84); experiment: Inhibition of NIM1 (unknown origin) assessed as remaining activity at 1 uM by Kinome scan method relative to control
[28] = biological target: Serine/threonine-protein kinase PAK 4 (Homo sapiens) (UniProt O96013); experiment: Inhibition of PAK4 (unknown origin) assessed as remaining activity at 1 uM by Kinome scan method relative to control
HepG2 [29] = experiment: Induction of apoptosis in human HepG2 cells overexpressing MST2 assessed as necrosis cells at 3 uM by annexinV staining (Rvb =0.24 %); type: functional

Chain of Serine/threonine-protein kinase TNNI3K (Homo sapiens) (Q59H18 whole entry): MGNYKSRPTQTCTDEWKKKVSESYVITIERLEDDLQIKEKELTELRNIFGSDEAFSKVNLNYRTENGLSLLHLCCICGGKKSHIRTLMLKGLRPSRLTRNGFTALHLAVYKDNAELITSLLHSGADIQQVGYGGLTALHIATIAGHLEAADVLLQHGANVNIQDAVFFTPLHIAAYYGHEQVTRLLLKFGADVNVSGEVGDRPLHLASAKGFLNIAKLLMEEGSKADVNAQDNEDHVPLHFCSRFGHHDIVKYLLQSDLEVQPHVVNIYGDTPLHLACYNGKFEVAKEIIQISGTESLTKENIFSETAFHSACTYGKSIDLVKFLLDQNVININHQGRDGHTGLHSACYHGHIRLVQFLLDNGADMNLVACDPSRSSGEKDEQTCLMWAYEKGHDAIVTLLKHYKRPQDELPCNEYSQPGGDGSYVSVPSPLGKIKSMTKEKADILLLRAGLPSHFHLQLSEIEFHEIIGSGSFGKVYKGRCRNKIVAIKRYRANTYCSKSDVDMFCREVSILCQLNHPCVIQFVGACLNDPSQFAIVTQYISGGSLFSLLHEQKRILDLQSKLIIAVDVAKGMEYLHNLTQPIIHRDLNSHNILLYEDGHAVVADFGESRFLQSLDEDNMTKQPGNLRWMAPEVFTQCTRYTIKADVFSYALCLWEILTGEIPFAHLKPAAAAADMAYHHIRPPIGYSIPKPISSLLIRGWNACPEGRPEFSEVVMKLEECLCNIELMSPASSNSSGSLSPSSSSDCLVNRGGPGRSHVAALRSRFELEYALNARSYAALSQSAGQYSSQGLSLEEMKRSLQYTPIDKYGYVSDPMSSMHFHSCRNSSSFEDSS
Chain of Serine/threonine-protein kinase 3 (Q13188 whole entry Y101F): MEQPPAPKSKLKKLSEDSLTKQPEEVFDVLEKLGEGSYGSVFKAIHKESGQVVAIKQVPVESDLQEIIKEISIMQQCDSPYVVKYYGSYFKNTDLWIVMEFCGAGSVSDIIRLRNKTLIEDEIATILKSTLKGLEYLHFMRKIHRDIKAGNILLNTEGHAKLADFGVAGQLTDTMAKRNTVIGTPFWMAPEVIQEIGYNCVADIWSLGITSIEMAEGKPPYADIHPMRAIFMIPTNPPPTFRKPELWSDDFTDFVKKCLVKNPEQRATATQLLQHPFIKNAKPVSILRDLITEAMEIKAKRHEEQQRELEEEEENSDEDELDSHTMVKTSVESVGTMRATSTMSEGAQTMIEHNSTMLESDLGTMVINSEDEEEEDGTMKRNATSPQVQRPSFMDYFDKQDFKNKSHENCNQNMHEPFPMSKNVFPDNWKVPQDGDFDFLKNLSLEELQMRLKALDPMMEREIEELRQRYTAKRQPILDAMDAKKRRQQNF
Chain of Phosphatidylinositol 5-phosphate 4-kinase type-2 beta (Homo sapiens) (P78356 whole entry): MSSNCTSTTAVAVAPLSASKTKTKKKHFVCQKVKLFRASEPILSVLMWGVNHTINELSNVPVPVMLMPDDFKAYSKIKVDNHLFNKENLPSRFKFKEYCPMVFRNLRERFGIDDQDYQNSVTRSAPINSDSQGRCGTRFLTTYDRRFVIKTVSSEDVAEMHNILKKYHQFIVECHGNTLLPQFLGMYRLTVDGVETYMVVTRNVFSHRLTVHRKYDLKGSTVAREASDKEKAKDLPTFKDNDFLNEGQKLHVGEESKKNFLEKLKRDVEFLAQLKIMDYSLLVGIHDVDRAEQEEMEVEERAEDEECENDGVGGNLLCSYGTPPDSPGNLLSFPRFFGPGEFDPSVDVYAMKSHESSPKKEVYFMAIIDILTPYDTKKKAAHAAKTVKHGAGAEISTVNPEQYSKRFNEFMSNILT
Chain of Cyclin-dependent kinase 11B (Homo sapiens) (P21127 whole entry): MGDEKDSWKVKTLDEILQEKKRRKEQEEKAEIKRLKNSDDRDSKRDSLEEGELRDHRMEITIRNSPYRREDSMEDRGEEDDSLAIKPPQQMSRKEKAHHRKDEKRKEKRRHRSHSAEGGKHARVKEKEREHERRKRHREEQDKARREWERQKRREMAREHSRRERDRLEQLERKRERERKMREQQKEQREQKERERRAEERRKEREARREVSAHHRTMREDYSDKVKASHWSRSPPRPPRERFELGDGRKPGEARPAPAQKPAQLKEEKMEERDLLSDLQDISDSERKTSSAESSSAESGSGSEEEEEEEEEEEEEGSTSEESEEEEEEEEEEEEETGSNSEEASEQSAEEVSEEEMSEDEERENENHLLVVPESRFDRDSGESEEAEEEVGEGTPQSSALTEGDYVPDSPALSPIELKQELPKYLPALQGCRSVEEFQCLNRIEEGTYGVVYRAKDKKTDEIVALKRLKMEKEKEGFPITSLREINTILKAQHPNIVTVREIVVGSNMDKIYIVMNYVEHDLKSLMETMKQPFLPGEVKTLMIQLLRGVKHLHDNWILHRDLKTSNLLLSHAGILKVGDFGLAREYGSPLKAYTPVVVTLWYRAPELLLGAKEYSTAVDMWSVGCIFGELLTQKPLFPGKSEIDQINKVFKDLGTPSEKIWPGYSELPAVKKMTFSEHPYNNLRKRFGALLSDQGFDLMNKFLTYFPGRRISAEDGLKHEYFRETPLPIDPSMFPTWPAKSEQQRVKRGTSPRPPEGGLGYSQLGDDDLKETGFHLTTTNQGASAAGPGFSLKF
Chain of AP2-associated protein kinase 1 (Homo sapiens) (Q2M2I8 whole entry, looked up): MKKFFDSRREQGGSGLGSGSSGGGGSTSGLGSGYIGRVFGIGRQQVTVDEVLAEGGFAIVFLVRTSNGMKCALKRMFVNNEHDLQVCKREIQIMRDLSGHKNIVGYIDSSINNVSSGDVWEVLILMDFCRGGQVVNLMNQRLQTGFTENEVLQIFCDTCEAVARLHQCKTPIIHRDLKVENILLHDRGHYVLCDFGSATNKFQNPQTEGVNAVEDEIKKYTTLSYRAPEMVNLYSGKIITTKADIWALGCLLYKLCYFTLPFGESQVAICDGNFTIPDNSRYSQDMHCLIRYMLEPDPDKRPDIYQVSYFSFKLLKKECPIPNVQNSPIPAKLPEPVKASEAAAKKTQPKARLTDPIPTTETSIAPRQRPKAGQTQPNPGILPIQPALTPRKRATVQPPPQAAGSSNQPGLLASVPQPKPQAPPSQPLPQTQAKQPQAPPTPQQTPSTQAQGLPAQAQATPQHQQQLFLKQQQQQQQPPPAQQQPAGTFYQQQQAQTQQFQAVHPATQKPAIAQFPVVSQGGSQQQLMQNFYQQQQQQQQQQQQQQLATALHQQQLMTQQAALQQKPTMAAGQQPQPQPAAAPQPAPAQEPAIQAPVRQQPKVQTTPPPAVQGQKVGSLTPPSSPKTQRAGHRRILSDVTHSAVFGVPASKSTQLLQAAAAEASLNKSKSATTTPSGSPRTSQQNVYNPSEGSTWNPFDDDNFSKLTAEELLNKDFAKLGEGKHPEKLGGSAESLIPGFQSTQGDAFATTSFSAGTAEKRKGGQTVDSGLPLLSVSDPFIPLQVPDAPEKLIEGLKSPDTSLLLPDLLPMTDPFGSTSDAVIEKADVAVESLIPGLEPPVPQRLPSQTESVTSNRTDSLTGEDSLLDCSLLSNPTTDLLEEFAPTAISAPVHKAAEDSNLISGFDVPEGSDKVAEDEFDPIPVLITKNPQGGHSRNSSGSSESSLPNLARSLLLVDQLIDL
Chain of Dual specificity protein kinase CLK1 (Homo sapiens) (P49759 whole entry, looked up): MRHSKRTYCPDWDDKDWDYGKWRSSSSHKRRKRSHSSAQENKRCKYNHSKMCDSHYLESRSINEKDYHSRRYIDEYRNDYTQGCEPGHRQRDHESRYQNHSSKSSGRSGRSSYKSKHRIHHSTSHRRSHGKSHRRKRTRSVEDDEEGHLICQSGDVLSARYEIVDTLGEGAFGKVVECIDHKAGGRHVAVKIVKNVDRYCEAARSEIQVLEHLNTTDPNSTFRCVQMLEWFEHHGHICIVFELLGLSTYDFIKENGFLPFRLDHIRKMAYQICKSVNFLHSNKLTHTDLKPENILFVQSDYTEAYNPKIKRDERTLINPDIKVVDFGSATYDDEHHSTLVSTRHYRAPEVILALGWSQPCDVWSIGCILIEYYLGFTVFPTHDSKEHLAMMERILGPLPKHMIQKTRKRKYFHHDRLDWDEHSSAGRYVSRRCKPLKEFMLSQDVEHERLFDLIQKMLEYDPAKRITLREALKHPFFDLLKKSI
Chain of Serine/threonine-protein kinase BRSK2 (Homo sapiens) (Q8IWQ3 whole entry): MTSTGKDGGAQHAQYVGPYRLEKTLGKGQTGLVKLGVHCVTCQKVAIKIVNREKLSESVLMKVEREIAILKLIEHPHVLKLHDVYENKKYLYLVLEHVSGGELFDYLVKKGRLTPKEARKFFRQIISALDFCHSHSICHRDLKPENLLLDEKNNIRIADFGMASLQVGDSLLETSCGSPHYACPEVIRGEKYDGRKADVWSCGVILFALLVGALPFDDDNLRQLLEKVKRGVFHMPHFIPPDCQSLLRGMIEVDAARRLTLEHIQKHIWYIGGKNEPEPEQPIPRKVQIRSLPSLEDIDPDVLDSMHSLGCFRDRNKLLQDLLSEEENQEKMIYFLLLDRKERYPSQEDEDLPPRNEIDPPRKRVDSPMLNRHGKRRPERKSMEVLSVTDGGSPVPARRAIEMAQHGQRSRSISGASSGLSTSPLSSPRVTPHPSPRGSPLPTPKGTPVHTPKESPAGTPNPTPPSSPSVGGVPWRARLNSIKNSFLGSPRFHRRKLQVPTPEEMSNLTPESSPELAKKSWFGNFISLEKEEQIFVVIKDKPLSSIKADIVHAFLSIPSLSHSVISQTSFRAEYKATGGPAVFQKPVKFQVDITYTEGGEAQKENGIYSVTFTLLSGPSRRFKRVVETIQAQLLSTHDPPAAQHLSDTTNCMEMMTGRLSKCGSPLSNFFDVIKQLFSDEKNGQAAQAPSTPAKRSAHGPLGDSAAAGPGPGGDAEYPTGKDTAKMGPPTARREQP

CN1C(=O)c2sccc2N(C)c2nc(Nc3ccc(S(N)(=O)=O)cc3)ncc21
Activity [1]: 74% | Activity (Mus musculus [2]): inactive | Activity [3]: 100% | Activity [4]: 70% | Activity [5]: 94% | Activity [6]: 99% | Activity [7]: 92% | bioavailability [8]: 39.5% | inhibition (Mus musculus [9]): Active | Activity [10]: 100% | Activity [11]: 100% | Activity [12]: 100% | Activity [13]: 79% | Activity [14]: 72% | Activity [15]: 100% | Activity [16]: 85% | Activity [17]: 100% | Activity [18]: 93% | IC50 [19]: 361 nM | Activity (HepG2 [20]): 4.04% | IC50 [21]: 1.9 nM | Kd [22]: 140 nM | Activity [23]: 100% | Activity [24]: 100% | Activity [25]: 92% | Activity [26]: 98% | Activity [27]: 61% | Activity [28]: 86% | Activity (HepG2 [29]): 0.27%
